In ChEMBL document CHEMBL1125728, “Dopamine autoreceptor agonists as potential antipsychotics. 2. (Aminoalkoxy)-4H-1-benzopyran-4-ones” (J Med Chem, 1991):
The source made the active and inactive calls. No cut-off for these calls is given here.

tested on: Rattus norvegicus; assay: Effect on DOPA accumulation level at an intraperitoneal dose of 0.5 mg/kg in rat; assay type: functional; settings: not given

SMILES	DOPA level [µg/g]
O=C(CCCN1CCC(O)(c2ccc(Cl)cc2)CC1)c1ccc(F)cc1 [HALOPERIDOL]	2.72

tested on: Rattus norvegicus; assay: Inhibition of rat locomotor activity after being administered perorally.; assay type: functional; settings: po
In short: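 Inhibition of exploratory locomotor activity, scored together with motor coordination (ataxia). ED50 generated from four to five doses, with 5–12 animals per dose.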

SMILES	ED50 [mg/kg]
Cc1ccccc1N1CCN(CCCOc2ccc3c(=O)ccoc3c2)CC1	> 30
O=c1ccoc2cc(OCCCN3CC=C(c4ccccc4)CC3)ccc12	5.5
O=c1ccoc2cccc(OCCCN3CCN(c4ccccc4)CC3)c12	> 30

tested on: Rattus norvegicus; assay: Compound tested for % reversal of DOPA accumulation at an intraperitoneal dose of 30 mg/kg.; assay type: functional; settings: not given
In short: (§1)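 Rats dosed 1 h before sacrifice, with GBL (750 mg/kg ip) at 30 min and NSD 1015 (100 mg/kg ip) at 25 min before sacrifice. Striatal DOPA measured by HPLC with electrochemical detection. Value is percent reversal of the GBL-induced DOPA rise.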

SMILES	Reversal [%]
O=c1ccoc2cc(OCCCN3CC=C(c4ccccc4)CC3)ccc12	54
Cc1ccc(N2CCN(CCCOc3ccc4c(=O)ccoc4c3)CC2)cc1C	-29
O=c1ccoc2cc(OCCCCN3CCN(c4ccccc4)CC3)ccc12	63
O=c1ccoc2cc(OCCCN3CCN(c4ccccc4)CC3)ccc12	56

tested on: Rattus norvegicus; assay: Compound tested for % reversal of DOPA accumulation at an intraperitoneal dose of 30 mg/kg. Negative value in parenthesis indicates further % increase in DOPA levels over GBL-induced increase.; assay type: functional; settings: not given; in short: as §1

SMILES	Reversal [%]
O=c1ccoc2cc(OCCCN3CCN(c4ccc(F)cc4)CC3)ccc12	-42
O=c1ccoc2cc(OCCCN3CCN(c4cccc(Cl)c4)CC3)ccc12	-26

tested on: Rattus norvegicus; assay: Percentage of rats showing signs of stereotyped behavior at 110 mg/kg peroral dose and animals observed for 60 min postdose.; assay type: functional; settings: route oral

SMILES	Animals [%]
O=c1ccoc2cc(OCCCN3CC=C(c4ccccc4)CC3)ccc12	0

tested on: Rattus norvegicus; assay: Compound tested for % inhibition of DA neuronal firing at an intraperitoneal dose of 2.5 mg/kg.; assay type: functional; settings: ip

SMILES	inhibition in vivo at 2.5 mg/kg [%]
O=c1ccoc2cc(OCCCN3CC=C(c4ccccc4)CC3)ccc12	90
O=c1ccoc2cc(OCCCN3CCN(c4ccccc4)CC3)ccc12	68

tested on: Rattus norvegicus; assay: Compound tested for % reversal of DOPA accumulation at an intraperitoneal dose of 30 mg/kg; Inactive; assay type: functional, organism-based; set-up: dose 30 mg/kg; settings: not given; in short: as §1

SMILES	% reversal
Cc1ccccc1N1CCN(CCCOc2ccc3c(=O)ccoc3c2)CC1	inactive
O=c1ccoc2cc(OCCCN3CCN(c4ccc(Cl)cc4)CC3)ccc12	inactive
Cc1cccc(N2CCN(CCCOc3ccc4c(=O)ccoc4c3)CC2)c1	inactive
Cc1ccc(N2CCN(CCCOc3ccc4c(=O)ccoc4c3)CC2)cc1	inactive
O=c1ccoc2cccc(OCCCN3CCN(c4ccccc4)CC3)c12	inactive

tested on: Rattus norvegicus; assay: Effect on DOPA accumulation level at an intraperitoneal dose of 30 mg/kg in rat.; assay type: functional; settings: not given

SMILES	DOPA level [µg/g]
O=c1ccoc2cc(OCCCN3CCN(c4ccc(F)cc4)CC3)ccc12	1.36

tested on: Rattus norvegicus; assay: Percentage of rats showing signs of stereotyped behavior at 55 mg/kg peroral dose and followed 1 hr later by 10 mg/kg sc of SKF-38393 and animals observed for 60 min postdose before being; assay type: functional; settings: not given
In short: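 Naive rats, six per dose, received compound, then SKF 38393 (10 mg/kg sc) 1 h later. They were rated for repetitive rearing, head-swaying, sniffing, licking and gnawing of at least 5 s duration. Result given as the percentage of rats showing stereotypy.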

SMILES	Animals [%]
O=c1ccoc2cc(OCCCN3CC=C(c4ccccc4)CC3)ccc12	0

biological target: Dopamine receptor (Rattus norvegicus) (UniProt P25115+P19020+P30729+P18901+P61169); assay: Inhibitory binding activity against dopamine receptor in rat striatal membranes using [3H]HAL as the radioligand.; assay type: cell membranes; set-up: concentration or dose not given beside the values; settings: Striatum; Membrane; concentration not given here
In short: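 [3H]Haloperidol displacement from rat striatal DA receptors, run in duplicate. IC50 obtained by nonlinear regression from four to five concentrations.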

SMILES	inhibition [%]
O=c1ccoc2cc(OCCCN3CCN(c4cccc(O)c4)CC3)ccc12	29
O=c1ccoc2cc(OCCCN3CCN(c4ccc(F)cc4)CC3)ccc12	24
COc1ccc(N2CCN(CCCOc3ccc4c(=O)ccoc4c3)CC2)cc1	25
O=c1ccoc2cc(OCCCN3CCC(c4ccccc4)CC3)ccc12	40
O=c1ccoc2cc(OCCCN3CCN(c4ccc(Cl)cc4)CC3)ccc12	10
Cc1cccc(N2CCN(CCCOc3ccc4c(=O)ccoc4c3)CC2)c1	38
Cc1ccc(N2CCN(CCCOc3ccc4c(=O)ccoc4c3)CC2)cc1	36
O=c1ccoc2cccc(OCCCN3CCN(c4ccccc4)CC3)c12	9
Cc1ccc(N2CCN(CCCOc3ccc4c(=O)ccoc4c3)CC2)cc1C	41
O=c1ccoc2cc(OCCCCN3CCN(c4ccccc4)CC3)ccc12	74

More lines, now with the values ahead:

inhibition [%]	SMILES
29	Cc1ccccc1N1CCN(CCCOc2ccc3c(=O)ccoc3c2)CC1
59	O=c1ccoc2cc(OCCCN3CCN(c4ccccc4Cl)CC3)ccc12
35	O=c1ccoc2cc(OCCCN3CCN(c4cccc(Cl)c4)CC3)ccc12
48	COc1ccccc1N1CCN(CCCOc2ccc3c(=O)ccoc3c2)CC1
0	Cc1cccc(N2CCN(CCCOc3ccc4c(=O)ccoc4c3)CC2)c1C
20	O=c1ccoc2cc(OCCCN3CCN(c4ccccc4)CC3)ccc12
